Assay outcomes: PubChem, several laboratories
UHRF1 MBD2 ctr = blocks human UHRF1 binding to methylated DNA | Q96T88 | UHRF1 binding to methylated oligo, TR-FRET | inhibition, % at 4.4 µM | 370,000 tested, 0.75% active | AID 687016;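 note: UHRF1 SRA domain binding a hemimethylated CpG hairpin DNA probe; 0% = median of test compound wells and 100% = reference inhibitor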
ATG4B inh = blocks human ATG4B protease cleavage of LC3 substrate | Q9Y4P1 | ATG4B cleavage of LC3-PLA2, NBD-HPC fluorescence, 1 h | inhibition, % at 8.33 µM | 340,000 tested, 0.51% active | AID 504462; in the data active = inhibition above about 40%
Target sequence (Q9Y4P1 whole entry, looked up): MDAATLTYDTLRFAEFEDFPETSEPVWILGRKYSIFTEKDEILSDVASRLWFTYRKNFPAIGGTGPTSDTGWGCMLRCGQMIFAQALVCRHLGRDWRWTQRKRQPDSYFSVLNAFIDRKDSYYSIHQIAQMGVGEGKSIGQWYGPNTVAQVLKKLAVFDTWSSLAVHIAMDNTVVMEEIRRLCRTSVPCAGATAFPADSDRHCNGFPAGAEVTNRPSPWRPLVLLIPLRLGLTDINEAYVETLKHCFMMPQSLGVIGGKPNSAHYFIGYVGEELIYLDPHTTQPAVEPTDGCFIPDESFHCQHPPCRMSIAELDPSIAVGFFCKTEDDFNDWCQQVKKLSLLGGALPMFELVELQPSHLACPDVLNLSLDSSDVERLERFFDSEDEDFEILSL
LEDGF integ inh = blocks HIV-1 LEDGF/p75-dependent DNA integration. TR-FRET IN-LEDGF/p75 DNA integration, Eu/Cy5. inhibition, % at 3.7 µM. 370,000 tested, 0.64% active;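 active = inhibition above the screen-wide mean plus 3 SD, cut at about 13% in these data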;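 note: signal is the Cy5 over europium emission ratio at 671 and 618 nm; 0% = plate median of compound wells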
CSN deneddyl inh = blocks human CSN-mediated cullin deneddylation | 360,000 tested, 0.38% active | Purified CSN, SCF-Nedd8-OG deneddylation, fluorescence polarization | Q92905 | AID 651999 | inhibition, % at 12.5 µM;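 active = pattern-corrected inhibition above about 35%, with an unprinted fluorescence ratio check between 0.5 and 1.5, limit read from the data, passing the limit was not always enough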;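 note: 0% = enzyme with substrate and 100% = substrate without enzyme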
Target sequence (Q92905 whole entry, looked up, one chain of several): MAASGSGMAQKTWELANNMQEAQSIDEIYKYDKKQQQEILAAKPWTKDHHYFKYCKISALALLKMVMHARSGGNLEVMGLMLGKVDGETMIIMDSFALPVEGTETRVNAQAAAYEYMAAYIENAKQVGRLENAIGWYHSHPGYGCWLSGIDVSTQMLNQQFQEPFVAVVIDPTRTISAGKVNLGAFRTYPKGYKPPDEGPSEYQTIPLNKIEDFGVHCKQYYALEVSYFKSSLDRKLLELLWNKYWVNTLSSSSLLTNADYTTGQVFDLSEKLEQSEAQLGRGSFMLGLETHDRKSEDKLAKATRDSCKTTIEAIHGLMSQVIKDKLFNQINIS
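Detection – fluorescence polarization · System – HEK293T-derived human Csn5 enzyme · Controls – substrate-only high control, full reaction low control · Timing – 90 min, room temperature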
MBD2 DNA inh = MBD2-methylated oligo binding inhibition; inhibition, % at 4.4 µM; Q9UBB5; TR-FRET, MBD2 binding to methylated oligonucleotide; AID 686964; 370,000 tested, 0.31% active; in the data active = inhibition above about 13%
rCAG binder = molecules binding r(CAG) RNA repeats; inhibition, % at 3 µM; r(CAG) RNA repeat, TO-PRO-1 dye displacement fluorescence; 370,000 tested, 1.3% active;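 active = inhibition above the plate cutoff, the mean of all test compounds on that plate plus 3 SD, cut at about 35% in these data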;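 note: 0% = DMSO alone and 100% = 100 µM mitoxantrone as full dye displacement; higher means more dye released from RNA so lower well fluorescence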
rCAG bind conf = r(CAG) RNA repeat binding, confirmation | 4,300 tested, 70% active | shares compounds with rCAG binder | inhibition, % at 3 µM | TO-PRO-1 dye displacement fluorescence;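 active = inhibition above a per-plate cutoff, the mean inhibition of sample wells plus 3 SD, cut at about 35% in these data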;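 note: loss of TO-PRO-1 fluorescence as compound displaces dye from 1x1 AA loop RNA; 0% = DMSO only wells and 100% = 100 µM mitoxantrone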
dCAG dye counter = counter-screen for rCAG RNA binders: DNA CAG dye complex inhibitors | shares compounds with rCAG binder | d(CAG) DNA oligo TO-PRO-1 dye displacement, fluorescence | inhibition, % at 3 µM | 4,300 tested, 94% active;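 active = inhibition above its plate's cutoff, the mean test-well inhibition plus 3 SD, cut at about 4.8% in these data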;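 note: 0% = DNA dye mix with DMSO and 100% = 100 µM mitoxantrone; hits displace the dye from DNA and so lower well fluorescence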
dCAG dye DR = disrupts DNA CAG TO-PRO-1 complex in dose response | shares compounds with rCAG binder | DNA CAG/GTC duplex TO-PRO-1 dye displacement fluorescence | IC50, µM | 250 tested, 20% active; in the data active = IC50 below about 10 µM
CSN deneddyl val = Csn5 (human) deneddylation inhibition, single-concentration validation; shares compounds with CSN deneddyl inh; Csn5 deneddylation of SCF-Nedd8OG, fluorescence polarization, 90 min; inhibition, % at 16.6 µM; 540 tested, 62% active; AID 720654; in the data active = inhibition above about 50%;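 note: 0% = DMSO with enzyme and 100% = no enzyme wells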
MMP2 cntr CSN = MMP-2 (human) inhibition, counter-screen for CSN hits; shares compounds with CSN deneddyl inh; recombinant MMP-2, FRET substrate fluorescence, 60 min; inhibition, % at 16.6 µM; 540 tested, 33% active; AID 720655;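 active = corrected plate-normalized z-score of 5 or more, or -5 or less, or inhibition of 15% or more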;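 note: plate controls were DMSO wells with enzyme for no effect and buffer wells lacking MMP-2 for full effect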
Thrombin cntr = thrombin (bovine) inhibition, counter-screen for CSN hits. 540 tested, 49% active. inhibition, % at 16.6 µM. shares compounds with CSN deneddyl inh. bovine thrombin cleavage of Ub4-pepOG, fluorescence polarization;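 active = inhibition at or above a set limit, with a fluorescence interference ratio between 0.5 and a set maximum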
UHRF1 ctr MBD2 = counter-screen for MBD2 inhibitors: human UHRF1 methylated DNA binding inhibitors; shares compounds with MBD2 DNA inh; UHRF1 binding to methylated oligonucleotide, TR-FRET; inhibition, % at 4.4 µM; 1,000 tested, 25% active; AID 720530;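 note: UHRF1 SRA domain binding a labeled hemimethylated CpG hairpin DNA; 0% = vehicle only and 100% = reference inhibitor with vehicle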
MBD2 DBD conf = confirmation of human MBD2-DBD methylated oligonucleotide binding inhibitors; shares compounds with MBD2 DNA inh; TR-FRET MBD2-DBD binding to methylated oligonucleotide; inhibition, % at 4.4 µM; 1,000 tested, 26% active; in the data active = inhibition above about 14%
IN multimer up = HIV-1 integrase multimerization activation, counter-screen; shares compounds with LEDGF integ inh; TR-FRET HIV-1 integrase multimerization, biochemical; activation, % at 7.7 µM; 2,000 tested, 17% active; AID 1053131; in the data active = activation above about 8.9%
TRFRET interf = TR-FRET optical interference, LEDGF/p75 integration counter-screen | shares compounds with LEDGF integ inh | TR-FRET optical interference counterscreen, HIV-1 IN multimerization | inhibition, % at 7.7 µM | 2,000 tested, under 10 active;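 active = inhibition above the mean over all tested compounds plus 3 SD, which no compound reached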;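 note: 0% = integrase with antibodies and DMSO and 100% = antibodies without integrase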
IN-LEDGF confirm = confirmation of HIV-1 LEDGF/p75-dependent integration inhibitors | inhibition, % at 3.7 µM | TR-FRET LEDGF/p75-dependent HIV-1 integration, biochemical | 2,000 tested, 36% active | shares compounds with LEDGF integ inh; in the data active = inhibition above about 14%
Starred values were filed as active, the others as inactive; i = inactive; / = no result given; ! = not active in a repeat. Rows were chosen to be rich in hits. Some 3.1% of all compounds tested hit in one or more screens of this group. Cut-off read from the data, not from the text of the source, unless noted: active = inhibition above about 21%; inactive = the rest.

SMILES | UHRF1 MBD2 ctr | ATG4B inh | LEDGF integ inh | CSN deneddyl inh | MBD2 DNA inh | rCAG binder | rCAG bind conf | dCAG dye counter | IN multimer up | TRFRET interf | IN-LEDGF confirm | others
CC1=CN2C(=N)/C(=C/c3ccc([N+](=O)[O-])o3)C(=O)N=C2S1 | 8 | -7 | 18* | 102* | 3 | 53* | 30 | 15* | 6 | -28 | 17* | CSN deneddyl val=52*;MMP2 cntr CSN=10;Thrombin cntr=92*
COc1ccc(/C(C)=N/Nc2cccc(C(=O)O)c2)cc1OC | 1 | -1 | 2 | 5 | -4 | 3 | / | / | / | / | /
Cc1ccccc1NC(=O)c1cccc2c1-c1ccccc1C2=O | 0 | / | -3 | / | 10 | 2 | / | / | / | / | /
O=S1(=O)c2ccc(Br)cc2OC[C@@H](c2ccccc2)N1Cc1cn(CCC2OCCO2)nn1 | 0 | / | -2 | / | -1 | 5 | / | / | / | / | /
CC(O)CNCc1cccc2ccccc12 (stereo unspecified) | 18 | -2 | 5 | 3 | 6 | 2 | / | / | / | / | /
CN=c1scc(-c2ccccc2F)n1/N=C/c1ccc(O)c(O)c1O | 0 | -14 | 22* | 0 | -1 | 41* | 56* | 25* | 0 | -1 | 28*
Cc1cc(C(C)(C)C)cc(C)c1S(=O)(=O)N1CCN(C(=O)c2cc([N+](=O)[O-])c[nH]c2=O)CC1 | 3 | -12 | 28* | 3 | -5 | 35* | 54* | 18* | 1 | -2 | -6
N#Cc1c(SCC(=O)Nc2nncs2)sc2c(O)cc(=O)[nH]c12 | 48* | 19 | 20* | 34 | 18* | 62* | 44* | 15* | 29* | -146 | 26* | UHRF1 ctr MBD2=43*;MBD2 DBD conf=23*
N=C1/C(=C\c2ccc(SCc3ccco3)o2)C(=O)N=C2SC=NN12 | 51* | 11 | 49* | 105* | 12 | 41* | 32 | 8.4* | 8 | -39 | 50* | CSN deneddyl val=60*;MMP2 cntr CSN=3;Thrombin cntr=26*
O=C1CC(c2ccco2)CC(O)=C1C=Nc1cc(Cl)ccc1O (stereo unspecified) | 21* | 10 | 34* | 23 | 4 | 37* | 17 | 6.0* | 5 | -19 | 16*
CCCC1CCC2(CC1)CCC2OC(=S)Nc1ccccc1 (stereo unspecified) | 0 | / | -3 | / | 3 | / | / | / | / | / | /
CC(OC(=O)c1c2c(nc3ccccc13)/C(=C\c1ccc3c(c1)OCO3)CCC2)C(=O)Nc1ccc(S(N)(=O)=O)cc1 (stereo unspecified) | / | 5 | / | -94 | / | / | / | / | / | / | /
COc1ccc(COc2cccc(C=O)c2)cc1 | -4 | 9 | -1 | 0 | 1 | -5 | / | / | / | / | /
S=c1[nH]nc(-c2cc(-c3ccccc3)n[nH]2)n1/N=C/c1ccc(Br)s1 | -2 | -9 | 3 | 36* | 4 | 71* | 79* | 46* | / | / | / | CSN deneddyl val=82*;MMP2 cntr CSN=21*;Thrombin cntr=2
C=CCSC1=N/C(=C\C=C\c2ccco2)C(=O)S1 | 75* | 25 | 62* | 57* | 43* | 58* | 45* | 21* | 9 | -43 | 75* | dCAG dye DR=i;CSN deneddyl val=68*;MMP2 cntr CSN=30*;Thrombin cntr=8;UHRF1 ctr MBD2=40*;MBD2 DBD conf=17*
O=C(CN1C(=O)CCSc2ccccc21)Nc1ccc(Cl)c(Cl)c1 | 1 | / | -3 | / | 1 | 6 | / | / | / | / | /
Oc1cc(O)cc(C=Cc2ccc(O)c(O)c2)c1 | 7 | / | 51* | / | 2 | 38* | 29 | 15* | 43* | -217 | 42*
C=Cc1c(C)c2cc3[nH]c(cc4nc(cc5nc(cc1[nH]2)C(C)=C5CCC(=O)O)C(CCC(=O)O)=C4C)c(C)c3C=C | 75* | 48*! | 85* | 8 | 47* | 90* | 87* | 57* | / | / | / | UHRF1 ctr MBD2=97*;MBD2 DBD conf=67*
O=C1/C(=C/c2ccco2)SC(=S)N1CC1CCCO1 (stereo unspecified) | 29* | 4 | 16* | 27 | 8 | 46* | 16 | 8.6* | 4 | -22 | 15*
N#CC1=C(N)n2c(s/c(=C\c3ccco3)c2=O)=C(C#N)C1c1ccco1 (stereo unspecified) | 41* | 11 | 38* | 55 | 12 | 54* | 38* | 18* | 18* | -91 | 66* | dCAG dye DR=i
Cc1ccc(-c2nc(C3CCCN(S(=O)(=O)c4ccc(Cl)s4)C3)no2)cc1 (stereo unspecified) | -1 | / | -2 | / | 0 | 5 | / | / | / | / | /
C=CCN1C(=O)[C@H](CC(=O)NCc2ccccc2)[C@@]2(C(=O)OCC)CCCC=C12 | 0 | / | -3 | / | -8 | 1 | / | / | / | / | /
CCN(CC)C(=O)C1=C(C)N(CCCN2CCCC2=O)C(=O)C(CC(=O)NCCc2ccccn2)C1 (stereo unspecified) | 1 | / | 2 | -2 | 4 | -2 | / | / | / | / | /
COc1cc(C(=O)NC2CCCCN(Cc3ccc(Cl)cc3)C2=O)cc(OC)c1OC (stereo unspecified) | 2 | / | -1 | / | 4 | 4 | / | / | / | / | /
